ChEMBL document CHEMBL3351639, “Fluorinated analogues of marsanidine, a highly α2-AR/imidazoline I1 binding site-selective hypotensive agent. Synthesis and biological activities” (Eur J Med Chem, 2014)

Key:
[1] = molecular target: T1, Adrenergic receptor alpha-2 (Rattus norvegicus, UniProt P22086+P19328+P22909); assay: Displacement of [3H]RX821002 from alpha2-adrenoceptor in Sprague-Dawley rat brain membranes after 45 mins by liquid scintillation counting; type: cell membranes, Membrane
T1 sequence (P22086 whole entry): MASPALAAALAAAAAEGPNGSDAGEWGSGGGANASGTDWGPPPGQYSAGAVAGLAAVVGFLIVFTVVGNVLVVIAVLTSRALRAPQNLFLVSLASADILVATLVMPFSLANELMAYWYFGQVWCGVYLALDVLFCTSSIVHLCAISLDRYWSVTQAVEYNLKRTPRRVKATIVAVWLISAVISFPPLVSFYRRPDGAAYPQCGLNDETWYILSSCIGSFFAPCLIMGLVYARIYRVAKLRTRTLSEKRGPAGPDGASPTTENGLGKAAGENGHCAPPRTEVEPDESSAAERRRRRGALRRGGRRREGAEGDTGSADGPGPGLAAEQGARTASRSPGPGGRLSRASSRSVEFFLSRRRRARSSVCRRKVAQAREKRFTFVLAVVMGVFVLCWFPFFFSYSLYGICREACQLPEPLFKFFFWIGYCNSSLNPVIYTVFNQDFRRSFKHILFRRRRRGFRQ
T1 sequence (P19328 whole entry): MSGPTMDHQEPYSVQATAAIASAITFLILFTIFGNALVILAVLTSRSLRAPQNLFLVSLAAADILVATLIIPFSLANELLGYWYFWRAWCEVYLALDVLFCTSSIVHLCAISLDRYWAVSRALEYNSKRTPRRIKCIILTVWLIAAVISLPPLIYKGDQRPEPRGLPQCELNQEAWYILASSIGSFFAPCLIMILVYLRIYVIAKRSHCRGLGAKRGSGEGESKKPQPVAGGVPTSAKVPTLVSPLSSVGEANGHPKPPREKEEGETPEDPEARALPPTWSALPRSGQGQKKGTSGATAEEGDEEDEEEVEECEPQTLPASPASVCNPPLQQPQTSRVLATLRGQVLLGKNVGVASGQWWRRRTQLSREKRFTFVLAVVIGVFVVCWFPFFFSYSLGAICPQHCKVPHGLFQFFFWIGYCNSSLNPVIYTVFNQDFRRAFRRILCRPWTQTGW
T1 sequence (P22909 whole entry): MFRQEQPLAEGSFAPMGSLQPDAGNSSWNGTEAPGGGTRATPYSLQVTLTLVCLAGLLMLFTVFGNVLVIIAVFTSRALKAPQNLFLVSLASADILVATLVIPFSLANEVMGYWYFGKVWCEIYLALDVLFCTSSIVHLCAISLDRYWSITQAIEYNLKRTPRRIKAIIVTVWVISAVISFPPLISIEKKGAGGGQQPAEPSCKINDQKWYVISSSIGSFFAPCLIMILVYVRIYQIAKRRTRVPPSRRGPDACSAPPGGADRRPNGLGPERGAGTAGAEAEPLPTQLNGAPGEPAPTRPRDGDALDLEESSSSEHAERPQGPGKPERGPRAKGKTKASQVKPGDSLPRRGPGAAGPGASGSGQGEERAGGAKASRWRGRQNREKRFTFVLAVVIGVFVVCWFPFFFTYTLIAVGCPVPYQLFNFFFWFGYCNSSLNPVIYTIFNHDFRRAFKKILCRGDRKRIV
Summary of the method: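 Crude P2 membranes from brains of male Sprague-Dawley rats (250–280 g), 0.2–0.3 mg protein. Radioligand 1 nM [3H]RX821002 (α2) or [3H]prazosin (α1); 11 concentrations of compound, 0.1 nM–100 µM. Non-specific binding: 10 µM rauwolscine (α2) or 10 µM phenylephrine (α1). Triplicate incubation, RT, 45 min. PEI-soaked glass-fibre filtration, then scintillation counting. Ki by Cheng-Prusoff; 3–4 experiments, or one for low-affinity compounds.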

Rattus norvegicus [2] = assay: Hypotensive activity in anesthetized Wistar rat assessed as maximal reduction in mean arterial blood pressure at 0.1 mg/kg, iv measured during 60 mins post dose; type: functional
Summary of the method: (§1)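 Male Wistar rats (200–290 g) anaesthetized with thiopental 70 mg/kg i.p., maintained at 30 µg/kg/min; body temperature 36–37 °C. Carotid catheter recorded MAP and HR; jugular catheter for infusion. After 40 min of saline/thiopental infusion (1.2 ml/h), 0.1 mg/kg given as i.v. bolus (time 0). Signals sampled at 100 Hz. Maximal change from time 0 over 60 min, and its time, recorded. Saline vehicle control; n = 4–5.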

Rattus norvegicus [3] = assay: Hypotensive activity in anesthetized Wistar rat assessed as time required for maximal reduction in mean arterial blood pressure at 0.1 mg/kg, iv; type: functional; summary of the method: as §1
[4] = molecular target: T2, Alpha-2A adrenergic receptor (Homo sapiens, UniProt P08913); assay: Agonist activity at human alpha2A adrenoceptor expressed in CHO-K1 cells after 30 mins by [35S]GTPgammaS binding assay; type: functional, cell-based
T2 sequence (P08913 whole entry): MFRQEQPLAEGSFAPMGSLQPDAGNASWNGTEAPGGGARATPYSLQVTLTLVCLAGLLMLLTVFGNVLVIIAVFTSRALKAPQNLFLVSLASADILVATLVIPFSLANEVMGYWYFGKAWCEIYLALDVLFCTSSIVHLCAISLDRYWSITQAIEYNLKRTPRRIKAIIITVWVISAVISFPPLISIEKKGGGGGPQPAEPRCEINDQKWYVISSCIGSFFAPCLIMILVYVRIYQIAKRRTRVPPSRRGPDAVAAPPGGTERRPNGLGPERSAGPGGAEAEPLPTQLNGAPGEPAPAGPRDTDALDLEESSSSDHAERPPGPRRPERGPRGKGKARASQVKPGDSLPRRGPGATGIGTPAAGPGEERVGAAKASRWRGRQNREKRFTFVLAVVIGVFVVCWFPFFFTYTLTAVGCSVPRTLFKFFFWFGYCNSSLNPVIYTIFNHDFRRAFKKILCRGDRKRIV
Summary of the method: (§2)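 Membranes from CHO cells stably expressing human α2A-AR (5 µg protein) were incubated with 7 or 8 serial dilutions of compound and 0.1 nM [35S]GTPγS. Buffer: 25 mM Tris, 1 mM EDTA, 5 mM MgCl2, 20 mM NaCl, 1 µM GDP, 1 mM DTT, 30 µM ascorbic acid, pH 7.4. Incubation 30 min at RT, then vacuum filtration and scintillation counting. Run in duplicate, at least 3 repeats.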

[5] = molecular target: T3, Alpha-2A adrenergic receptor (Homo sapiens) (UniProt P08913); assay: Intrinsic activity at human alpha2A adrenoceptor expressed in CHO-K1 cells after 30 mins by [35S]GTPgammaS binding assay relative to norepinephrine; type: functional, cell-based; summary of the method: as §2
T3 sequence (whole entry): T2 sequence (P08913 whole entry)

Fc1cccc2cnn(N=C3NCCN3)c12
Ki [1]: 30.97 nM
Activity (Rattus norvegicus [2]): 59.4 mmHg
Time (Rattus norvegicus [3]): 33 min
EC50 [4]: 200 nM
Intrinsic activity [5]: 18%

Fc1ccc2cnn(N=C3NCCN3)c2c1
Ki [1]: 26.2 nM
Activity (Rattus norvegicus [2]): 36 mmHg
Time (Rattus norvegicus [3]): 35 min
EC50 [4]: 38.9 nM
Intrinsic activity [5]: 5.2%

Fc1ccc2c(cnn2CC2=NCCN2)c1
Ki [1]: 32.17 nM
Activity (Rattus norvegicus [2]): 7.2 mmHg
Time (Rattus norvegicus [3]): 40 min

Fc1ccc2c(cnn2N=C2NCCN2)c1
Ki [1]: 64.33 nM
Activity (Rattus norvegicus [2]): 8.6 mmHg
Time (Rattus norvegicus [3]): 11 min

Fc1ccc2cnn(CC3=NCCN3)c2c1
Ki [1]: 29.73 nM
Activity (Rattus norvegicus [2]): 12.7 mmHg
Time (Rattus norvegicus [3]): 36 min
